Experimental data as given in ChEMBL document CHEMBL3856289, “Discovery of ONO-7300243 from a Novel Class of Lysophosphatidic Acid Receptor 1 Antagonists: From Hit to Lead” (ACS Med Chem Lett, 2016).
Values after ≈ are worked out from the molar mass of the structure shown. Active and inactive are the calls of the source. The calls are words filed in the database; no cut-off is given here.

Assays:
[1] = target: T1, Lysophosphatidic acid receptor 1 (Homo sapiens, UniProt Q92633); test: Antagonist activity at human LPA1 receptor expressed in CHO cells assessed as reduction in LPA-induced intracellular Ca2+ concentration pretreated with compound followed by LPA addition by fluorescence assay; assay type: functional, cell-based
How it was run: (§1)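 IC50s came from nonlinear regression of 5-point concentration–response curves, reported with 95% confidence intervals.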

[2] = target: Lysophosphatidic acid receptor 2 (Homo sapiens, UniProt Q9HBW0); test: Inhibition of LPA2 (unknown origin); how it was run: as §1
[3] = target: T2, Lysophosphatidic acid receptor 3 (Homo sapiens, UniProt Q9UBY5); test: Inhibition of LPA3 (unknown origin); how it was run: as §1
T2 sequence (Q9UBY5 whole entry): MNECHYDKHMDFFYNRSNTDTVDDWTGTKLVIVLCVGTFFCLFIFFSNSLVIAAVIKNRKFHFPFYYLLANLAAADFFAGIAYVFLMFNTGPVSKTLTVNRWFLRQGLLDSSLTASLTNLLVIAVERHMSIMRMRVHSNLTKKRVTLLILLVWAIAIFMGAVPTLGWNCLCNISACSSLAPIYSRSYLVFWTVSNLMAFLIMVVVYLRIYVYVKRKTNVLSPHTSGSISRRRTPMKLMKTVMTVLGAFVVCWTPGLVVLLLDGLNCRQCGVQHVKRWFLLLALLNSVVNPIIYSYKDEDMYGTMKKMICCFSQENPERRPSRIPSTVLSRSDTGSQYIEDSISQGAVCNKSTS

Rattus norvegicus [4] = test: Inhibition of LPA-induced increase of intraurethral pressure in anesthetized rat at 10 mg/kg, id administered at 0 mins followed by LPA challenge at 0, 5, 15, 30 and 60 mins; assay type: functional; conditions: Urethra
How it was run: (§2)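 Anesthetized rats received compound in 0.5% methylcellulose intraduodenally at 0 min. LPA (300 μg/kg) was given i.v. before dosing and at 5, 15, 30 and 60 min. The read-out is the maximal inhibition rate of the LPA-evoked intraurethral pressure rise.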

[5] = Solubility of the compound in buffer at pH 6.8; assay type: physicochemical
[6] = Half life in human liver microsomes at 0.5 mg/ml; assay type: ADME
How it was run: (§3)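 Liver microsomes were used at 0.5 mg/mL with NADPH. Half-life is reported in min.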

[7] = Half life in rat liver microsomes at 0.5 mg/ml; assay type: ADME; how it was run: as §3
Rattus norvegicus [8] = test: Inhibition of LPA-induced increase of intraurethral pressure in anesthetized rat at 3 mg/kg, id administered at 0 mins followed by LPA challenge at 0, 5, 15, 30 and 60 mins; assay type: functional; conditions: Urethra; how it was run: as §2
[9] = Apparent permeability in human Caco2 cells; assay type: ADME, cell-based; conditions: Caco-2
Rattus norvegicus [10] = test: Inhibition of LPA-induced increase of intraurethral pressure in po dosed rat administered 60 mins prior to LPA addition; assay type: functional; conditions: Urethra
How it was run: (§4)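 Conscious rats were dosed orally. After 60 min, LPA (300 μg/kg) was injected i.v. and intraurethral pressure was recorded under short-term anesthesia. ID50 was taken from the dose–response.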

Rattus norvegicus [11] = test: Inhibition of LPA-induced increase of intraurethral pressure in rat at 10 mg/kg, po administered 60 mins prior to LPA addition; assay type: functional, organism-based; conditions: Urethra; how it was run: as §4
Rattus norvegicus [12] = test: Inhibition of LPA-induced increase of intraurethral pressure in rat at 30 mg/kg, po administered 60 mins prior to LPA addition; assay type: functional, organism-based; conditions: Urethra; how it was run: as §4
Rattus norvegicus [13] = test: In vivo antagonist activity at LPA1 receptor in conscious rat assessed as decrease in intraurethral pressure at 30 mg/kg, po; assay type: functional, organism-based
How it was run: (§5)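 Conscious rats were dosed orally at 0 min with no LPA stimulation. Intraurethral pressure and mean blood pressure were recorded continuously for 60 min and averaged over 10-min intervals. Comparison was against vehicle.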

Rattus norvegicus [14] = test: Toxicity in conscious rat assessed as reduction in mean blood pressure at 30 mg/kg, po; assay type: organism-based; conditions: in vivo; how it was run: as §5
Rattus norvegicus [15] = test: Reduction in intraurethral pressure in conscious rat at 1 mg/kg, po measured after 60 mins; assay type: functional, organism-based; conditions: 30 mg/kg, in the assay text read “30 mg/kg” for “1 mg/kg”; how it was run: as §5
[16] = Total clearance in rat at 3 mg/kg, iv; assay type: ADME, organism-based; conditions: in vivo
[17] = Half life in rat at 3 mg/kg, iv; assay type: ADME, organism-based; conditions: in vivo
Rattus norvegicus [18] = test: Toxicity in conscious rat assessed as reduction in mean blood pressure at 1 mg/kg, po measured after 60 mins; assay type: organism-based; conditions: in vivo, 1 h; how it was run: as §5
[19] = target: T1, Lysophosphatidic acid receptor 1; test: Antagonist activity at human LPA1 receptor expressed in CHO cells assessed as reduction in LPA-induced intracellular Ca2+ concentration at 1 uM pretreated with compound followed by LPA addition by fluorescence assay; assay type: functional, cell-based

Sequence of Lysophosphatidic acid receptor 2 (Q9HBW0 whole entry): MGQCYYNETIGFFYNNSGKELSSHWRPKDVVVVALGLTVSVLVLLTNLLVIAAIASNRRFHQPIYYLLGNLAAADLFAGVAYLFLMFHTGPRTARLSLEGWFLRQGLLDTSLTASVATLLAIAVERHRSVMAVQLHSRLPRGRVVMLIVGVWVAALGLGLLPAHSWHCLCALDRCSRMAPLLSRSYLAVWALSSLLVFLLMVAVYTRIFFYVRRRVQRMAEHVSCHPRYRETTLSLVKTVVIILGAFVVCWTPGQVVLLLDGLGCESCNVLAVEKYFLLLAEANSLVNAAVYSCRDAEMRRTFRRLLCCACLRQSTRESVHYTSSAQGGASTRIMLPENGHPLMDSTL
T1 sequence (Q92633 whole entry): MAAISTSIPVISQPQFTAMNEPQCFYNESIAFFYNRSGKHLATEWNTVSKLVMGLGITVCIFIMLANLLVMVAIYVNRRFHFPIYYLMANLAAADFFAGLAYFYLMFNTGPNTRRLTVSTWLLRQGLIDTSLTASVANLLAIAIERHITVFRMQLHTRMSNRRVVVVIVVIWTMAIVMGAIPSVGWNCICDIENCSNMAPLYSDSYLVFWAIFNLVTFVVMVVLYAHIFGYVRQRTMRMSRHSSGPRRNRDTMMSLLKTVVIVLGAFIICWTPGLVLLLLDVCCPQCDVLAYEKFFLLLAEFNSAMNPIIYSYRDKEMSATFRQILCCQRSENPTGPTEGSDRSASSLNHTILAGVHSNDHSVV

COc1cc(OC)cc(C(=O)N(CCCc2ccccc2)Cc2ccc(-c3ccccc3CC(=O)O)cc2)c1
IC50 [1]: 210 nM

Cc1cccc(C(=O)N(CCCc2ccccc2)Cc2ccc(-c3ccccc3C(=O)O)cc2)c1
IC50 [1]: 1700 nM

O=C(O)c1ccccc1-c1ccc(CN(CCCc2ccccc2)C(=O)c2ccccc2)cc1
IC50 [1]: 12100 nM

COc1cc(C(=O)N(CCCc2ccccc2)Cc2ccc(Oc3ccccc3C(=O)O)cc2)cc(OC)c1C
IC50 [1]: 71 nM

COc1cc(OC)cc(C(=O)N(CCCc2ccccc2)Cc2ccc(Oc3ccccc3C(=O)O)cc2)c1
IC50 [1]: 89 nM

COc1ccc(C(=O)N(CCCc2ccccc2)Cc2ccc(-c3ccccc3C(=O)O)cc2)cc1
IC50 [1]: 4400 nM

COc1cc(C(=O)N(CCCc2ccccc2)Cc2ccc(Oc3cc(Cl)ccc3C(=O)O)cc2)cc(OC)c1C
IC50 [1]: 5.9 nM

COc1cccc(C(=O)N(CCCc2ccccc2)Cc2ccc(-c3ccccc3C(=O)O)cc2)c1
IC50 [1]: 1300 nM

COc1cc(C(=O)N(CCCc2ccccc2)Cc2ccc(Oc3ccc(Cl)cc3C(=O)O)cc2)cc(OC)c1C
IC50 [1]: 3.5 nM
IC50 [2]: 790 nM
IC50 [3]: > 10000 nM
inhibition in vivo at 10 mg/kg (Rattus norvegicus [4]): 53%
solubility [5]: 69 µM (≈ 39.6 µg/mL)
half-life [6]: < 15 min
half-life [7]: < 15 min

COc1cc(C(=O)N(CCCOc2cccc(C(=O)O)c2)CCCc2ccccc2)cc(OC)c1C
IC50 [1]: 680 nM

COc1cc(OC)cc(C(=O)N(CCCc2ccccc2)Cc2ccc(Oc3cccc(C(=O)O)c3)cc2)c1
IC50 [1]: 140 nM

COc1ccc(C(=O)N(CCCc2ccccc2)Cc2ccc(-c3ccccc3C(=O)O)cc2)cc1OC
IC50 [1]: 3700 nM

COc1cc(OC)cc(C(=O)N(CCCc2ccccc2)Cc2ccc(-c3ccccc3C(=O)O)cc2)c1
IC50 [1]: 260 nM

COc1cc(C(=O)N(CCCc2ccc(F)cc2)Cc2ccc(CC(=O)O)cc2)cc(OC)c1C
IC50 [1]: > 1000 nM

COc1cc(C(=O)N(CCCc2ccccc2)Cc2ccc(Oc3c(C)cccc3C(=O)O)cc2)cc(OC)c1C
IC50 [1]: 140 nM

COc1cc(C(=O)N(CCCc2ccccc2)Cc2ccc(-c3ccccc3C(=O)O)cc2)cc(OC)c1OC
IC50 [1]: 390 nM

COc1cc(C(=O)N(CCCc2ccccc2)Cc2ccc(Oc3cccc(C)c3C(=O)O)cc2)cc(OC)c1C
IC50 [1]: 100 nM

COc1cc(C(=O)N(CCc2ccccc2)Cc2ccc(OCC(=O)O)cc2)cc(OC)c1C
IC50 [1]: > 10000 nM

O=C(O)c1ccccc1-c1ccc(CN(CCCc2ccccc2)C(=O)c2cccc(F)c2)cc1
IC50 [1]: 5500 nM

COc1cc(C(=O)N(CCCc2ccccc2)Cc2ccc(CC(=O)O)cc2)cc(OC)c1C
IC50 [1]: 160 nM
IC50 [2]: 8600 nM
IC50 [3]: > 10000 nM
inhibition in vivo at 3 mg/kg (Rattus norvegicus [8]): 62%
inhibition in vivo at 10 mg/kg (Rattus norvegicus [4]): 88%
solubility [5]: 73 µM (≈ 33.7 µg/mL)
Papp [9]: 15.9 ×10⁻⁶ cm/s
half-life [6]: 28 min
half-life [7]: 29 min
inhibition (Rattus norvegicus [10]): Dose-dependent effect
ED50 (Rattus norvegicus [10]; read-out: ID50 (the source's name)): 11.6 mg/kg
inhibition (Rattus norvegicus [11]): Active
inhibition (Rattus norvegicus [12]): Active
inhibition (Rattus norvegicus [13]): Active
Activity (Rattus norvegicus [14]): Non-Toxic
Activity (Rattus norvegicus [15]): Active
clearance [16]: 15.9 mL/min/kg
half-life [17]: 18 min

COc1cc(C(=O)N(CCCc2ccccc2)Cc2ccc(C(=O)O)cc2)cc(OC)c1C
IC50 [1]: > 1000 nM

COc1cc(C(=O)N(CCCc2ccccc2)Cc2ccc(Oc3ccccc3C(=O)O)cc2)cc(OC)c1OC
IC50 [1]: 130 nM

CCOc1ccccc1OCCN[C@H](C)Cc1ccc(OC)c(S(N)(=O)=O)c1 [TAMSULOSIN]
Activity (Rattus norvegicus [15]): Active
Activity (Rattus norvegicus [18]): Toxic

COc1cc(C(=O)N(CCCCc2ccccc2)Cc2ccc(OCC(=O)O)cc2)cc(OC)c1C
IC50 [1]: 6600 nM

COc1cc(C(=O)N(CCCc2ccccc2)Cc2ccc(Oc3cc(C)ccc3C(=O)O)cc2)cc(OC)c1C
IC50 [1]: 15 nM

COc1ccccc1C(=O)N(CCCc1ccccc1)Cc1ccc(-c2ccccc2C(=O)O)cc1
IC50 [1]: 3300 nM

COc1cc(C(=O)N(CCCc2ccccc2F)Cc2ccc(CC(=O)O)cc2)cc(OC)c1C
IC50 [1]: 220 nM

COc1cc(OC)cc(C(=O)N(CCCc2ccccc2)Cc2ccc(-c3ccccc3CCC(=O)O)cc2)c1
IC50 [1]: 230 nM

COc1cc(C(=O)N(C/C=C/c2ccccc2)Cc2ccc(CC(=O)O)cc2)cc(OC)c1C
IC50 [1]: > 1000 nM

COc1cc(OC)cc(C(=O)N(CCCc2ccccc2)Cc2ccc(Oc3ccc(C(=O)O)cc3)cc2)c1
inhibition [19]: 44%

Cc1cc(C)cc(C(=O)N(CCCc2ccccc2)Cc2ccc(-c3ccccc3C(=O)O)cc2)c1
IC50 [1]: 260 nM

COc1cc(C(=O)N(CCCc2ccccc2)Cc2ccc(OCC(=O)O)cc2)cc(OC)c1C
IC50 [1]: 100 nM
IC50 [2]: 23000 nM
IC50 [3]: > 10000 nM
inhibition in vivo at 10 mg/kg (Rattus norvegicus [4]): 44%
solubility [5]: 84 µM (≈ 40.1 µg/mL)
Papp [9]: 3.2 ×10⁻⁶ cm/s
half-life [6]: 22 min
half-life [7]: 24 min

COc1cc(C(=O)N(CCCc2cccc(F)c2)Cc2ccc(CC(=O)O)cc2)cc(OC)c1C
IC50 [1]: 190 nM

COc1cc(C(=O)N(CCCc2ccccc2)Cc2ccc(Oc3ccc(C)cc3C(=O)O)cc2)cc(OC)c1C
IC50 [1]: 42 nM
